Experimental data taken from ChEMBL document CHEMBL1122094, “Novel orally active inhibitors of passive cutaneous anaphylaxis in rats: N-[2-(4-pyridinyl)-4-pyrimidinyl]ureas and dialkyl [[[2-(4-pyridinyl)-4-pyrimidinyl]amino]methylene]malonates” (1982).

Assays:
Rattus norvegicus [1] = species on record: Rattus norvegicus; assay: Antiallergic potency against IgE-mediated passive cutaneous anaphylaxis (PCA) in rats; type: functional
Summary of the method: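 Multiple-dose oral tests were run alongside aminophylline in female Sprague–Dawley rats (90–125 g). Bluing diameters were recorded 30 min after challenge, and activity was taken as the rightward shift of the antibody dose-response curve.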

Rattus norvegicus [2] = species on record: Rattus norvegicus; assay: Antiallergic activity against IgE-mediated passive cutaneous anaphylaxis (PCA) in rats; type: functional
Summary of the method: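 Female Sprague–Dawley rats (90–125 g), fasted overnight, were sensitized with id injections of graded concentrations of IgE against egg albumin. Compound was given orally at 100 mg (base)/kg in 0.5% gum tragacanth to 4 rats, 1 h before challenge. Skin bluing diameters were read 30 min later, and the shift of the antibody dose-response curve to the right was expressed in multiples of antibody concentration.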

Compound: CCNC(=O)Nc1ccnc(-c2cccnc2)n1
- Potency (Rattus norvegicus [1]): 4.8
- PCA shift (Rattus norvegicus [2]): >10

Compound: CC(=O)C(=CNc1ccnc(-c2ccncc2)n1)C(C)=O
- PCA shift (Rattus norvegicus [2]): 5.6

Compound: COC(=O)C(/C=N/c1ccnc(-c2cccnc2)n1)=C(\O)OC
- Potency (Rattus norvegicus [1]): 2.9
- PCA shift (Rattus norvegicus [2]): >10

Compound: CCO/C(O)=C(\C=N\c1ccnc(-c2ccncc2)n1)C(C)=O
- PCA shift (Rattus norvegicus [2]): 2.9

Compound: CCOC(=O)C(/C=N/c1ccnc(-c2cccnc2)n1)=C(\O)OCC
- Potency (Rattus norvegicus [1]): 0.8
- PCA shift (Rattus norvegicus [2]): >10

Compound: CN(C(=O)NC(C)(C)C)c1ccnc(-c2ccncc2)n1
- PCA shift (Rattus norvegicus [2]): 4

Compound: CC(C)(C)C(=O)Nc1ccnc(-c2ccncc2)n1
- PCA shift (Rattus norvegicus [2]): 4.2

Compound: CC(C)CC(=O)Nc1ccnc(-c2ccncc2)n1
- PCA shift (Rattus norvegicus [2]): 5

Compound: CCCCNC(=O)Nc1ccnc(-c2ccncc2)n1
- Potency (Rattus norvegicus [1]): 2.4
- PCA shift (Rattus norvegicus [2]): >10

Compound: CC1(C)OC(=O)C(/C=N/c2ccnc(-c3ccncc3)n2)=C(O)O1
- PCA shift (Rattus norvegicus [2]): 2.2

Compound: CN(C)c1ccnc(-c2ccncc2)n1
- PCA shift (Rattus norvegicus [2]): 1.5

Compound: Cc1cc(O)nc(-c2ccncc2)n1
- PCA shift (Rattus norvegicus [2]): 2.8

Compound: Cc1cnc(-c2ccncc2)nc1NC(=O)NC(C)(C)C
- PCA shift (Rattus norvegicus [2]): 3.5

Compound: Nc1ccnc(-c2cc[n+]([O-])cc2)n1
- PCA shift (Rattus norvegicus [2]): 3.8

Compound: CCNc1ccnc(-c2ccncc2)n1
- PCA shift (Rattus norvegicus [2]): 8.4

Compound: NC(=O)Nc1ccnc(-c2ccncc2)n1
- PCA shift (Rattus norvegicus [2]): 4.8

Compound: CCCCOC(=O)Nc1ccnc(-c2ccncc2)n1
- PCA shift (Rattus norvegicus [2]): 3

Compound: Nc1ccnc(-c2cccnc2)n1
- PCA shift (Rattus norvegicus [2]): 4.2

Compound: CCCNC(=O)Nc1ccnc(-c2ccncc2)n1
- PCA shift (Rattus norvegicus [2]): >10

Compound: CC(C)(C)NC(=O)Nc1ccnc(-c2ccccn2)n1
- PCA shift (Rattus norvegicus [2]): 4.5

Compound: CC(=O)Nc1ccnc(-c2ccncc2)n1
- PCA shift (Rattus norvegicus [2]): 1.7

Compound: CC(C)(C)NC(=O)Nc1ccnc(-c2cccnc2)n1
- PCA shift (Rattus norvegicus [2]): 5.8

Compound: CCO/C(O)=C(C#N)\C=N\c1ccnc(-c2ccncc2)n1
- PCA shift (Rattus norvegicus [2]): 9.4

Compound: CC(C)NC(=O)Nc1ccnc(-c2ccncc2)n1
- Potency (Rattus norvegicus [1]): 2.4
- PCA shift (Rattus norvegicus [2]): >10

Compound: CC(C)(C)CC(=O)Nc1ccnc(-c2ccncc2)n1
- PCA shift (Rattus norvegicus [2]): 2.2

Compound: CCO/C(O)=C(C#N)\C(C)=N\c1ccnc(-c2ccncc2)n1
- PCA shift (Rattus norvegicus [2]): 5

Compound: CCCCNc1ccnc(-c2ccncc2)n1
- PCA shift (Rattus norvegicus [2]): 7.6

Compound: CCNC(=O)Nc1ccnc(-c2ccncc2)n1
- Potency (Rattus norvegicus [1]): 7
- PCA shift (Rattus norvegicus [2]): >10

Compound: CCCCNC(=O)Nc1ccnc(-c2cccnc2)n1
- PCA shift (Rattus norvegicus [2]): 8.5

Compound: CCN(CC)C(=O)Nc1ccnc(-c2ccncc2)n1
- PCA shift (Rattus norvegicus [2]): 8.9

Compound: CC(C)C(=O)Nc1ccnc(-c2ccncc2)n1
- PCA shift (Rattus norvegicus [2]): 2.3

Compound: CC(C)NC(=O)Nc1ccnc(-c2cccnc2)n1
- Potency (Rattus norvegicus [1]): 1.6
- PCA shift (Rattus norvegicus [2]): >10

Compound: CC(C)(C)NC(=O)Nc1ccnc(-c2cc[n+]([O-])cc2)n1
- PCA shift (Rattus norvegicus [2]): 1.5

Compound: CC(C)(C)NC(=O)Nc1ccnc(-c2ccncc2)n1
- Potency (Rattus norvegicus [1]): 3.9
- PCA shift (Rattus norvegicus [2]): >10

Compound: Nc1ccnc(-c2ccccn2)n1
- PCA shift (Rattus norvegicus [2]): 2.5

Compound: CC(C)(C)Nc1ccnc(-c2ccncc2)n1
- PCA shift (Rattus norvegicus [2]): 1.5

Compound: CC(C)(C)OC(=O)Nc1ccnc(-c2ccncc2)n1
- PCA shift (Rattus norvegicus [2]): 1.6

Compound: CCN(CC)c1cc(C)nc(-c2ccncc2)n1.Cl.Cl
- PCA shift (Rattus norvegicus [2]): 2.2

Compound: Cc1cc(N(C)C)nc(-c2ccncc2)n1.Cl.Cl
- PCA shift (Rattus norvegicus [2]): 5

Compound: CCCCN(C(=O)NC(C)C)c1ccnc(-c2ccncc2)n1.CS(=O)(=O)O.CS(=O)(=O)O
- PCA shift (Rattus norvegicus [2]): 4.2

Compound: CCC(CC)NC(=O)Nc1ccnc(-c2ccncc2)n1.CS(=O)(=O)O.CS(=O)(=O)O
- PCA shift (Rattus norvegicus [2]): 6.4

Compound: CS(=O)(=O)O.CS(=O)(=O)O.Cc1cc(NN)nc(-c2ccncc2)n1
- PCA shift (Rattus norvegicus [2]): 2

Compound: CC(C)NC(=O)Nc1ccnc(-c2cc[n+]([O-])cc2)n1.CS(=O)(=O)O.CS(=O)(=O)O
- Potency (Rattus norvegicus [1]): 1.8
- PCA shift (Rattus norvegicus [2]): 5.4

Compound: CCOC(=O)C(/C=N/c1ccnc(-c2ccccn2)n1)=C(\O)OCC.CS(=O)(=O)O
- PCA shift (Rattus norvegicus [2]): 4.1

Compound: Cc1cc(N(CCO)CCO)nc(-c2ccncc2)n1
- PCA shift (Rattus norvegicus [2]): 6.3

Compound: CNC(=O)Nc1ccnc(-c2ccncc2)n1
- Potency (Rattus norvegicus [1]): 3.8
- PCA shift (Rattus norvegicus [2]): >10

Compound: CC(C)(CO)NC(=O)Nc1ccnc(-c2ccncc2)n1
- Potency (Rattus norvegicus [1]): 1
- PCA shift (Rattus norvegicus [2]): >10

Compound: Nc1ccnc(-c2ccncc2)n1
- PCA shift (Rattus norvegicus [2]): 8.6

Compound: CCOC(=O)C(/C=N/c1cc(C)nc(-c2ccncc2)n1)=C(/O)OCC
- PCA shift (Rattus norvegicus [2]): 7.8

Compound: CCCCCC(=O)Nc1ccnc(-c2ccncc2)n1
- PCA shift (Rattus norvegicus [2]): 7

Compound: CC(C)(C)CNC(=O)Nc1ccnc(-c2ccncc2)n1
- PCA shift (Rattus norvegicus [2]): 2.2

Compound: CNc1ccnc(-c2ccncc2)n1
- PCA shift (Rattus norvegicus [2]): 7.4

Compound: CCOC(=O)C(/C=N/c1ccnc(-c2ccncc2)n1)=C(\O)OCC
- Potency (Rattus norvegicus [1]): 2.4
- PCA shift (Rattus norvegicus [2]): >10

Compound: CNc1cc(C)nc(-c2ccncc2)n1
- PCA shift (Rattus norvegicus [2]): 4.9

Compound: Cc1cc(Cl)nc(-c2ccncc2)n1
- PCA shift (Rattus norvegicus [2]): 1.4

Compound: COC(=O)C(/C=N/c1ccnc(-c2ccncc2)n1)=C(\O)OC
- Potency (Rattus norvegicus [1]): 5.8
- PCA shift (Rattus norvegicus [2]): >10

Compound: CC(C)Nc1ccnc(-c2ccncc2)n1
- PCA shift (Rattus norvegicus [2]): 9

Compound: Cc1cc(NC(=O)NC(C)(C)C)nc(-c2ccncc2)n1
- PCA shift (Rattus norvegicus [2]): 3.2

Compound: CC(C)NC(=O)N(C)c1ccnc(-c2ccncc2)n1
- PCA shift (Rattus norvegicus [2]): >10

Compound: Cc1cc(N)nc(-c2ccncc2)n1
- PCA shift (Rattus norvegicus [2]): 10.2
